Screens as filed in PubChem BioAssay.
NPY-Y1 PAM-ag: human NPY-Y1 potentiation or agonism, primary screen; P25929; NPY-Y1 expressing cells, potentiator/agonist activation; activation, % at 3.6 µM; 0.37% of 220,000 active; in the data active means activation above about 33%, passing the limit was not always enough;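 further: cells stimulated with NPY at EC10 then isoproterenol at EC100; 0% = low agonist plus stimulus and 100% = saturating agonist plus stimulus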
Target sequence (P25929 whole entry, looked up): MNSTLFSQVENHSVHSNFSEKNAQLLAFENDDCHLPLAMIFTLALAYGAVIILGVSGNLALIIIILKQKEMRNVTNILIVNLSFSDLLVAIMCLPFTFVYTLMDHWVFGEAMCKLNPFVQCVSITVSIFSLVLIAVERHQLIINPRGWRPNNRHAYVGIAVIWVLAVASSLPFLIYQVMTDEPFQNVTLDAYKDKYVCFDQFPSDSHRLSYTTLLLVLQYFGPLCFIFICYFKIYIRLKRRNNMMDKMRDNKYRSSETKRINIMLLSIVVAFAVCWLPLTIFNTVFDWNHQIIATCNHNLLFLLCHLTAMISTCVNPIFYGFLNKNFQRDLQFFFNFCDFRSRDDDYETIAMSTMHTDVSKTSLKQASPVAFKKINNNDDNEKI
WT yeast gro inh: growth inhibition of WT yeast, mitochondrial fusion screen. mitochondrial fusion phenotypic screen, WT strain. inhibition, % at 10 µM. 2.1% of 190,000 active. AID 1362; in the data active means inhibition above about 58%; tested in S. cerevisiae
NPY Y2 blocker: NPY-Y2 (human) receptor antagonism; inhibition, % at 2.7 µM; P49146; AID 793; NPY-Y2 expressing cells, antagonist mode; 0.99% of 140,000 active;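 further: 0% = vehicle with agonist challenge and 100% = reference antagonist with challenge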
NPY2 pot ag: human NPY-Y2 potentiation or agonism, primary screen | cells expressing NPY-Y2, potentiator/agonist read-out | 0.45% of 220,000 active | P49146 | AID 1359 | activation, % at 3.6 µM; in the data active means activation above about 27%;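 further: cells stimulated with NPY near EC25 plus isoproterenol at EC100; 0% = vehicle plus submaximal agonist and 100% = vehicle plus saturating agonist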
RAM inhibit: inhibitors of the yeast RAM network; 1.8% of 190,000 active; S. cerevisiae dse1pr::URA3 reporter, 5-FOA growth OD615, 2 d; analog-sensitive cbk1-as2 kinase mutant strain; AID 868; inhibition, % at 50 µM;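 active means inhibition above a set limit, 3 SD over mean compound inhibition, cut at about 8.4% in these data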;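 further: 0% = DMSO-only wells with no growth and 100% = 10 µM 1-NA-PP1 full growth; inhibition rescues growth on 5-FOA so higher OD means more RAM inhibition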
NPY-Y1 antag: antagonists of human neuropeptide Y receptor Y1; AID 1040; inhibition, % at 3.6 µM; HEK293-CNG Y1 cells, membrane potential fluorescence; NPY at EC95, then isoproterenol; 1% of 200,000 active; P25929;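 active means inhibition above the campaign mean inhibition of all tested compounds plus 3 SD, cut at about 20% in these data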;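 further: 0% = DMSO wells given NPY plus isoproterenol and 100% = isoproterenol alone without NPY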
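Test system – HEK293 Y1/CNG channel cell line · Also added – NPY agonist 25 nM, then isoproterenol 1 µM plus Ro 20-1724 25 µM · Compound dosing – one concentration, 3.6 µM, in 0.4% DMSO · Schedule – compound incubation 1 h at room temperature, readout 45 min post-stimulation · Technique – fluorescence, membrane potential probe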
NPY1 antag conf: human NPY-Y1 antagonism, confirmation. shares compounds with NPY-Y1 antag. HEK293-CNG NPY-Y1, membrane potential fluorescence, cAMP; NPY challenge against isoproterenol-raised cAMP. 21% of 1,200 active. inhibition, % at 3.6 µM. AID 1254; in the data active means inhibition above about 20%;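 further: 0% = vehicle with agonist plus stimulus and 100% = stimulus alone without agonist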
NPY2 antag ctr: antagonizes human NPY-Y2, counter-screen to NPY-Y1 antagonists; inhibition, % at 3.6 µM; AID 1255; shares compounds with NPY-Y1 antag; 28% of 1,200 active; HEK293 NPY-Y2 CNG membrane potential fluorescence, antagonism; cells given NPY, then isoproterenol;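 further: 0% = DMSO with agonist challenge and 100% = reference antagonist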
Active calls of the source: *; . = not tested or not shown. Compounds with a hit are over-represented: about 4.9% of the library has one in this group of screens. Unless noted, no stated cut-off is given here; in the data, active means inhibition above about 17%; inactive means the rest.

SMILES | NPY-Y1 PAM-ag | WT yeast gro inh | NPY Y2 blocker | NPY2 pot ag | RAM inhibit | NPY-Y1 antag | NPY1 antag conf | NPY2 antag ctr
CN(c1ccccc1)S(=O)(=O)c1cccc(C(=O)OCC(=O)NCc2ccco2)c1 | 8 | -9 | . | 12 | 0 | -1 | . | .
Cc1ccc(C(=O)c2cc([N+](=O)[O-])ccc2N2CCOCC2)c(C)c1 | -4 | 38 | 3 | -8 | 1 | 34* | 6 | 22*
Cc1ccc(NC(=O)c2cc(S(=O)(=O)NCCc3ccccc3)ccc2F)cc1Cl | 18 | 1 | 1 | 9 | 5 | 5 | . | .
COc1ccc(CCn2c(SCCN3CCCCC3)nc3ccccc3c2=O)cc1OC | -27 | 23 | . | -27 | 1 | 38* | 16 | 18*
O=C(NCCN1CCOCC1)c1ccc2c(c1)N(Cc1ccccc1F)C(=O)c1ccccc1S2 | 25 | 19 | . | 20 | 4 | -3 | . | .
Cc1nn(C)cc1CN(C)C(=O)c1nn2c(c1Cl)NC(c1cccs1)CC2C(F)(F)F (configuration not stated) | 3 | 10 | 2 | 4 | 2 | 4 | . | .
COc1ccc(NC(=O)c2ccc(C(=O)Nc3ccc(OC)cc3OC)cc2)c(OC)c1 | 2 | 0 | . | 21 | 7 | 1 | . | .
COC(=O)C1CCCN1S(=O)(=O)c1ccc2ccccc2c1 (configuration not stated) | 7 | -7 | 9 | 3 | 1 | 41* | 57* | 27*
Cc1cc(SCC(=O)c2cccs2)nc2c(C)cccc12 | -19 | -43 | 12 | -24 | 8.9* | 22* | 4 | 8
Cc1ccccc1NC(=O)c1sc(Cl)nc1-c1ccccc1 | -2 | 9 | 4 | -4 | 0 | 1 | . | .
COC(=O)c1c(NC(=O)CSc2nnnn2-c2ccccc2)sc2c1CCC(C)C2 (configuration not stated) | -34 | 7 | 14 | 9 | 2 | 20* | 12 | 14
Cc1ccc(NC(=O)CN2C(=O)S/C(=C\c3cc(C)n(-c4ccc(C(=O)O)cc4)c3C)C2=O)cc1 | -2 | 2 | . | -12 | 5 | -2 | . | .
CC(C)(C)c1ccc(Cn2c(=N)n(CC(O)c3ccco3)c3ccccc32)cc1 (configuration not stated) | -8 | 59* | . | -20 | 1 | 47* | 22* | 31*
c1ccc2c(NC3CCCC3)nnc(NC3CCCC3)c2c1 | -1 | 12 | 12 | -2 | -1 | 23* | 1 | 35*
O=C(NNc1cccc(Cl)n1)c1ccccc1CC[N+](=O)[O-] | 20 | -5 | . | 8 | 0 | 23* | 2 | -1
CCc1nnc(NC(=O)c2ccc(S(=O)(=O)N3CCCCCC3)cc2)s1 | 8 | -14 | 0 | 3 | 5 | 61* | -4 | 0
Cc1ccccc1OCc1nc2ccccc2c(=O)n1NC(=O)c1ccco1 | -26 | -4 | 4 | -21 | 4 | 20* | 8 | 9
COc1ccc(-n2c(CCC(=O)O)ccc2-c2ccccc2)cc1 | -2 | 7 | . | -23 | 4 | 27* | 13 | 12
Cc1cccn2c(=O)c3cc(C(=O)NCCCN4CCOCC4)n(C)c3nc12 | . | 15 | . | . | . | . | . | .
COc1ccc(-c2nc3nc(C)c(Cc4ccccc4)c(=O)n3[nH]2)cc1 | 17 | 0 | 3 | -6 | 2 | 6 | . | .
O=C(O)c1nn(-c2ccccc2)nc1-c1nn(-c2ccccc2)nc1C(=O)O | -33 | 4 | 9 | -19 | 8.9* | 31* | 10 | 10
c1ccc(CCn2nnc3ccccc32)cc1 | 21 | . | . | 4 | . | . | . | .
Cn1ccnc1C1CCCCN1Cc1nc(-c2ccc3c(c2)OCO3)no1 (configuration not stated) | -21 | 3 | . | -18 | 3 | 42* | 27* | 10
Cc1nc(NCc2ccccn2)c2c3c(sc2n1)CCCC3 | 7 | 20 | . | -13 | 0 | 46* | 15 | 9
C=CCN(CC(=O)Nc1c(C)cccc1CC)C(=O)SCCC | -15 | -9 | 10 | -14 | 1 | 20 | . | .
SMILES | NPY-Y1 PAM-ag | WT yeast gro inh | NPY Y2 blocker | NPY2 pot ag | RAM inhibit | NPY-Y1 antag | NPY1 antag conf | NPY2 antag ctr
O=S(=O)(Nc1ccc(C(F)(F)F)cc1)c1cnc[nH]1 | 12 | 4 | 0 | 10 | -1 | 2 | . | .
O=C(Nc1ccccc1N1CCOCC1)c1cccc([N+](=O)[O-])c1 | 24 | -6 | 3 | 4 | 4 | -3 | . | .
Cc1cc2oc(C(=O)NCc3ccc4c(c3)OCO4)c(C)c2cc1C | -74 | 1 | 15 | -32 | 2 | 28* | 23* | 18*
CC(C)c1ccc(-n2c(-c3ccccc3)c[n+]3c2CCc2ccccc2-3)cc1 | -75 | 49 | . | -21 | 7 | 116* | 112* | 77*
Cc1cc(N2CCN(C)CC2)nc2ccc(NC(=S)N3CCN(c4ccc(F)cc4)CC3)cc12 | 3 | 0 | . | -13 | 3 | -3 | . | .
COc1ccc(-c2noc(CN3CCCCC3c3nccn3C)n2)cc1 (configuration not stated) | -25 | 13 | . | -22 | -1 | 42* | 30* | 14
CC(C)n1c(C(=O)OCC(=O)NCc2ccc3c(c2)OCO3)cc2occc21 | -23 | 5 | 14 | -6 | 1 | 5 | . | .
Cc1cccc(COCC(CC(C)C)N2CCN(C(=O)c3ccc(C(F)(F)F)cc3)CCC2=O)c1 (configuration not stated) | -23 | 44 | 14 | -4 | 2 | 13 | . | .
Cc1cccc(C)c1NC(=S)N(Cc1ccccc1)Cc1cccs1 | -28 | 73* | . | -18 | 9.5* | 38* | 17 | 20*
CCCCCCCn1c(=N)n(CC(=O)c2ccco2)c2ccccc21 | -22 | 29 | 15 | -13 | 0 | 9 | . | .
Cn1nnnc1SCC(=O)NNC(=O)c1ccc(Cl)cc1 | -5 | -9 | . | 4 | 1 | 2 | . | .
N[C@@H](Cc1ccccc1)c1nnc(SCc2ccccc2Cl)o1 | -12 | 11 | 5 | 9 | 0 | 1 | . | .
COc1ccc(CSc2nc3ccccc3c(=O)n2CCCN2CCOCC2)cc1F | -35 | 46 | . | -22 | 2 | 28* | 14 | 14
COc1cccc(NC(=O)NC(C)C2CC3CCC2C3)c1 (configuration not stated) | -9 | 11 | . | -16 | 4 | 24* | 3 | 34*
CCN(CC)C(=S)SCC(=O)c1c(C)[nH]c2ccccc12 | 16 | -13 | -1 | 1 | 0 | -3 | . | .
CCOC(=O)C1(Cc2cccc(OC)c2)CCN(Cc2cccn2-c2ccccn2)CC1 | -30 | 8 | . | -30 | 0 | 29* | 17 | 16
CCCCn1c(=O)nc2n(-c3ccccc3C)c3ccccc3cc-2c1=O | 18 | -5 | 2 | -16 | 2 | 4 | . | .
COCCN(C(=S)Nc1cc(C)cc(C)c1)C(C)c1cccs1 (configuration not stated) | -1 | 15 | . | 8 | 3 | -2 | . | .
N=c1c(C(=O)NCc2ccc3c(c2)OCO3)cc2c(=O)n3ccccc3nc2n1Cc1cccnc1 | 7 | 22 | 14 | 12 | 2 | 7 | . | .
